Laboratory results published in paper PMC2638642 (Toxicological Sciences, 2008).

How the values were obtained:
BALB/c mice [1] = assay: Histopathology, 7-day toxicity study; assay type: in vivo
Toxicokinetic = assay type: in vivo, BALB/c mice
Method in brief: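 Female BALB/c mice (12/group) got vancomycin iv or ip at 50, 200 or 400 mg/kg. Retro-orbital EDTA plasma came from three mice per time point, 0.083–24 h after doses 1 and 7. Plasma went through SPE with a tinidazole internal standard, eluted in acetonitrile:KH2PO4 pH 4, then gradient LC; calibration by 1/y-weighted regression of peak-area ratio. Noncompartmental analysis; F = (AUCip/AUCiv)×(Doseiv/Doseip).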

BALB/c mice [2] = assay: Serum clinical chemistry, 7-day toxicity study; assay type: in vivo; conditions: for BUN change: 3 mice per group
Method in brief: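 Groups of six female BALB/c mice were dosed iv or ip with the test compound at 50, 200 or 400 mg/kg once daily for 7 days; controls got 0.9% saline by the same route. Retro-orbital blood was taken from three randomly selected mice per group on day 3 (before the third dose) and day 8 (before sacrifice). Serum BUN, ALP and GGT were measured by an outside veterinary laboratory.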

[3] = after iv administration in human; ref Palmer-Toy, 2000; Rybak, 2006; cited from earlier work
[4] = high-dose treatment, day 8, serum

With `CN[C@H](CC(C)C)C(=O)N[C@H]1C(=O)N[C@@H](CC(N)=O)C(=O)N[C@H]2C(=O)N[C@H]3C(=O)N[C@H](C(=O)N[C@H](C(=O)O)c4cc(O)cc(O)c4-c4cc3ccc4O)[C@H](O)c3ccc(c(Cl)c3)Oc3cc2cc(c3O[C@@H]2O[C@H](CO)[C@@H](O)[C@H](O)[C@H]2O[C@H]2C[C@](C)(N)[C@H](O)[C@H](C)O2)Oc2ccc(cc2Cl)[C@H]1O` [vancomycin] the “primary histopathological finding in kidneys” value (BALB/c mice [1]; 400 mg/kg/day either iv or ip x7, day 8, H&E) was “proximal tubular necrosis”, the “inflammatory cell infiltration into the affected renal tissue” value (BALB/c mice [1]; 400 mg/kg/day iv or ip x7, day 8, H&E) was “minimal” and the “signs of toxicity in clinical chemistry and histopathology assessments” value (BALB/c mice [1]; iv-200 (200 mg/kg/day iv x7)) was “did not exhibit signs of toxicity”. For the same molecule, the “AUC^0→∞ after iv relative to ip administration (iv higher)” value (Toxicokinetic; BALB/c mice, 200 mg/kg) was 1.7 fold, the “difference in Cmax value between iv and ip administration (iv higher)” value (Toxicokinetic; BALB/c mice, 200 mg/kg, after seven doses) was 3.4 fold and the “clinical condition of animals in TK study” value (Toxicokinetic; iv high-dose group (400 mg/kg), some animals) was “moribund or dead”. For the same molecule, the “CRE (serum creatinine) levels” value (BALB/c mice [2]; 50, 200, 400 mg/kg/day iv or ip x7) was “not significantly affected”, the BUN change (BALB/c mice [2]; high-dose (400 mg/kg/day x7) ip, day 8, serum) was “trend toward increased BUN values” and the BUN change (BALB/c mice [2]; high-dose (400 mg/kg/day x7) iv, day 8, serum) was “statistically significant increase”. The “alkaline phosphatase (ALP)” value (BALB/c mice [2]; [4]) was “affected”, the “gamma-glutamyl transferase (GGT)” value (BALB/c mice [2]; [4]) was “affected” and the “Cmax in human (also therapeutic range)” value [3] was 20 to 50 µg/mL.
